Read-outs that look alike come from different tables or passages of the source.
Columns and labels:
[1] = cited from earlier work
[2] = tested on: patients with refractory metastatic solid tumors; experiment: Response to therapy; type: in vivo, human
Method in brief: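 Patients with refractory metastatic solid tumors received oral test compound once daily (5–40 mg/day dose escalation), taken with water after overnight fasting. Dosing was initially continuous over 28-day cycles, then amended to 21 days on and 7 days off. Treatment continued until progression or toxicity. Measurable disease was assessed by RECIST, with radiographic studies at end of cycle 3 and every other cycle thereafter.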

[3] = Population pharmacokinetic analysis
[4] = type: in vivo, human; conditions: for AUC / Cmax / T1/2 / Tmax / Urine excretion, %dose: mean (range); for Urine excretion, %dose: urine 0-24 hr
Method in brief: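 Patients with refractory solid tumors took the capsule with water after overnight fasting. Plasma was drawn predose and at 0.5, 1, 2, 4, 6, 9, 12, 24, 32 and 48 h, then stored at −70°C. Drug was extracted into ethyl acetate and quantified by LC–ESI single-quadrupole MS (LLOQ 5 ng/ml). Parameters were noncompartmental per patient, with Cmax and Tmax as observed. Renal clearance = Ae,0–24/AUC0–24.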

[5] = tested on: patients with advanced refractory solid tumors; experiment: Toxicity assessment; type: in vivo, human
[6] = 5 mg single oral dose, cycle 1 day 1, n=2
[7] = 10 mg single oral dose, cycle 1 day 1, n=6
[8] = 15 mg single oral dose, cycle 1 day 1, n=3
[9] = 20 mg single oral dose, cycle 1 day 1, n=9
[10] = 25 mg single oral dose, cycle 1 day 1, n=6
[11] = 30 mg single oral dose, cycle 1 day 1, n=8
[12] = 35 mg single oral dose, cycle 1 day 1, n=6
[13] = 40 mg single oral dose, cycle 1 day 1, n=3

(α -(3-aminophthalimido) glutarimide) [lenalidomide]
unchanged lenalidomide excreted into urine, fraction of dose ([1]; healthy volunteers): two thirds
increase of lenalidomide exposure in mild RI over normal function ([1]; patients with multiple myeloma): 56%
median time on-study of patients with stable disease ([2]; 12 patients, range 4 – 11): 5 months
complete or partial response ([2]; 44 evaluable patients): No complete or partial response was noted
patients with stable disease who had prostate cancer ([2]; of 12 patients with SD): 9
interpatient variability on total lenalidomide clearance ([3]; before inclusion of CLCr in the model): 70.6%
BSV of Tlag, Population Mean (95% CI) ([3]; final PopPK model): 30.0 (2.2 – 47.9) CV%
BSV of V/F, Population Mean (95% CI) ([3]; final PopPK model): 33.0 (1.0 – 48.0) CV%
BSV of ka, Population Mean (95% CI) ([3]; final PopPK model): 146 (95 – 184) CV%
Residual error, Population Mean (95% CI) ([3]; final PopPK model): 34.0 (26.9 – 40.0) CV%
Tlag, Population Mean (95% CI) ([3]; final PopPK model): 0.37 (0.30 – 0.43) hr
V/F, Population Mean (95% CI) ([3]; final PopPK model): 57.8 (49.4 – 66.2) L
ka, Population Mean (95% CI) ([3]; final PopPK model): 4.60 (0.66 – 8.54) 1/hr
CL/F, Mild RI, Population Mean (95% CI) ([3]; final PopPK model, 50 ≤ CLCr ≤ 80 mL/min): 136 (97 – 175) ml/min
CL/F, Normal renal function, Population Mean (95% CI) ([3]; final PopPK model, CLCr > 80 mL/min): 243 (193 – 297) ml/min
BSV of Tlag, Bootstrap Median (95% CI) ([3]; non-parametric bootstrap): 29.1 (4.5 – 65.1) CV%
BSV of V/F, Bootstrap Median (95% CI) ([3]; non-parametric bootstrap): 31.5 (14.5 – 52.4) CV%
BSV of ka, Bootstrap Median (95% CI) ([3]; non-parametric bootstrap): 143 (92 – 197) CV%
Residual error, Bootstrap Median (95% CI) ([3]; non-parametric bootstrap): 33.8 (27.4 – 40.9) CV%
Tlag, Bootstrap Median (95% CI) ([3]; non-parametric bootstrap): 0.37 (0.25 – 0.43) hr
V/F, Bootstrap Median (95% CI) ([3]; non-parametric bootstrap): 57.8 (51.3 – 66.7) L
ka, Bootstrap Median (95% CI) ([3]; non-parametric bootstrap): 4.67 (2.52 – 9.19) 1/hr
CL/F, Mild RI, Bootstrap Median (95% CI) ([3]; non-parametric bootstrap, 50 ≤ CLCr ≤ 80 mL/min): 136 (103 – 178) ml/min
CL/F, Normal renal function, Bootstrap Median (95% CI) ([3]; non-parametric bootstrap, CLCr > 80 mL/min): 243 (202 – 297) ml/min
dose-normalized AUC ([3]; patients with normal renal function): 75 ng·h/ml per mg
dose-normalized AUC ([3]; renally impaired subjects (mild RI)): 167 ng·h/ml per mg
AUC [4, 6]: 302 (257, 346) ng·hr/ml
Cmax [4, 6]: 80 (66, 93) ng/ml
T1/2 [4, 6]: 2.7 (2.1, 3.3) hr
Tmax [4, 6]: 0.75 (0.5, 1) hr
AUC [4, 7]: 571 (256–1415) ng·hr/ml
Cmax [4, 7]: 107 (59–163) ng/ml
T1/2 [4, 7]: 3.1 (2.4–4.2) hr
Tmax [4, 7]: 1 (0.5– 4) hr
AUC [4, 8]: 1090 (712–1391) ng·hr/ml
Cmax [4, 8]: 195 (174–224) ng/ml
Tmax [4, 8]: 2 (1–4) hr
AUC [4, 9]: 1901 (239–4093) ng·hr/ml
Cmax [4, 9]: 343 (64–621) ng/ml
T1/2 [4, 9]: 3.1 (1.9–7.8) hr
Tmax [4, 9]: 1 (0.5–6.1) hr
AUC [4, 10]: 3820 (1081–11363) ng·hr/ml
Cmax [4, 10]: 451 (311–631) ng/ml
T1/2 [4, 10]: 5.3 (1.6–15.9) hr
Tmax [4, 10]: 1.5 (0.5–8.9) hr
AUC [4, 11]: 4040 (844–15445) ng·hr/ml
Cmax [4, 11]: 593 (69–1315) ng/ml
T1/2 [4, 11]: 4.0 (3.2–14.2) hr
Tmax [4, 11]: 1.5 (0.5–6) hr
Urine excretion, %dose ([4]; 30 mg single oral dose, n=3): 47.0 (36.3–62.0) %dose
AUC [4, 12]: 5309 (3172–7062) ng·hr/ml
Cmax [4, 12]: 782 (594–969) ng/ml
T1/2 [4, 12]: 6.7 (3.7–14.5) hr
Tmax [4, 12]: 1 (0.5–4) hr
Urine excretion, %dose ([4]; 35 mg single oral dose, n=4): 54.6 (48.3–63.1) %dose
AUC [4, 13]: 3926 (3281–4656) ng·hr/ml
Cmax [4, 13]: 842 (648–1002) ng/ml
T1/2 [4, 13]: 4.1 (1.8–6.2) hr
Tmax [4, 13]: 1 (0.75–2) hr
Urine excretion, %dose ([4]; 40 mg single oral dose, n=2): 44.9 (43.8, 46.0) %dose
CL/F_renal as share of the total clearance ([4]; 9 patients): about 50%
amount of unchanged lenalidomide excreted into urine for 24 hours ([4]; 30-40 mg dose groups): 45–55 % of dose
mean half-life (T1/2) ([4]; across all doses 5-40 mg, oral): 3.9 h
time of peak plasma concentration ([4]; after single oral administration): around 1 hour
patients with dose reductions ([5]; continuous doses, 4 out of 15 patients): 27%
Anemia, Grade 3, number of patients ([5]; continuous dosing (n=15)): 1
Constipation, Grade 1, number of patients ([5]; continuous dosing (n=15)): 2
Constipation, Grade 2, number of patients ([5]; continuous dosing (n=15)): 1
Diarrhea, Grade 1, number of patients ([5]; continuous dosing (n=15)): 4
Dizziness, Grade 1, number of patients ([5]; continuous dosing (n=15)): 3
Dizziness, Grade 2, number of patients ([5]; continuous dosing (n=15)): 1
Fatigue, Grade 1, number of patients ([5]; continuous dosing (n=15)): 4
Fatigue, Grade 2, number of patients ([5]; continuous dosing (n=15)): 1
Flatulence, Grade 1, number of patients ([5]; continuous dosing (n=15)): 3
Hypotension, Grade 1, number of patients ([5]; continuous dosing (n=15)): 2
Hypotension, Grade 3, number of patients ([5]; continuous dosing (n=15)): 1
Nausea, Grade 1, number of patients ([5]; continuous dosing (n=15)): 4
Neuropathic Sensory, Grade 1, number of patients ([5]; continuous dosing (n=15)): 4
Neutropenia, Grade 1, number of patients ([5]; continuous dosing (n=15)): 1
Neutropenia, Grade 2, number of patients ([5]; continuous dosing (n=15)): 3
Neutropenia, Grade 3, number of patients ([5]; continuous dosing (n=15)): 2
Pleural effusion, Grade 1, number of patients ([5]; continuous dosing (n=15)): 2
Pruritus, Grade 1, number of patients ([5]; continuous dosing (n=15)): 5
Pruritus, Grade 2, number of patients ([5]; continuous dosing (n=15)): 1
Rash/desquamation, Grade 1, number of patients ([5]; continuous dosing (n=15)): 4
SGPT, Grade 2, number of patients ([5]; continuous dosing (n=15)): 2
Thrombosis, Grade 3, number of patients ([5]; continuous dosing (n=15)): 2
Anemia, Grade 1, number of patients ([5]; intermittent dose (n=35)): 1
Anemia, Grade 2, number of patients ([5]; intermittent dose (n=35)): 1
Anemia, Grade 3, number of patients ([5]; intermittent dose (n=35)): 1
Anorexia, Grade 1, number of patients ([5]; intermittent dose (n=35)): 3
Anorexia, Grade 2, number of patients ([5]; intermittent dose (n=35)): 1
Constipation, Grade 1, number of patients ([5]; intermittent dose (n=35)): 4
Constipation, Grade 2, number of patients ([5]; intermittent dose (n=35)): 5
Diarrhea, Grade 1, number of patients ([5]; intermittent dose (n=35)): 5
Diarrhea, Grade 3, number of patients ([5]; intermittent dose (n=35)): 1
Dizziness, Grade 1, number of patients ([5]; intermittent dose (n=35)): 8
Dysgeusia, Grade 1, number of patients ([5]; intermittent dose (n=35)): 3
Edema, Grade 1, number of patients ([5]; intermittent dose (n=35)): 4
Fatigue, Grade 1, number of patients ([5]; intermittent dose (n=35)): 14
Fever, Grade 1, number of patients ([5]; intermittent dose (n=35)): 4
Hemolysis, Grade 2, number of patients ([5]; intermittent dose (n=35)): 1
Hemolysis, Grade 4, number of patients ([5]; intermittent dose (n=35)): 1
Infection, Grade 2, number of patients ([5]; intermittent dose (n=35)): 1
Infection, Grade 3, number of patients ([5]; intermittent dose (n=35)): 2
Insomnia, Grade 1, number of patients ([5]; intermittent dose (n=35)): 5
Leukopenia, Grade 2, number of patients ([5]; intermittent dose (n=35)): 1
Leukopenia, Grade 3, number of patients ([5]; intermittent dose (n=35)): 1
Myalgia, Grade 1, number of patients ([5]; intermittent dose (n=35)): 5
Myalgia, Grade 2, number of patients ([5]; intermittent dose (n=35)): 1
Nausea, Grade 1, number of patients ([5]; intermittent dose (n=35)): 9
Nausea, Grade 2, number of patients ([5]; intermittent dose (n=35)): 1
Neutropenia, Grade 1, number of patients ([5]; intermittent dose (n=35)): 1
Neutropenia, Grade 2, number of patients ([5]; intermittent dose (n=35)): 2
Neutropenia, Grade 3, number of patients ([5]; intermittent dose (n=35)): 2
Neutropenia, Grade 4, number of patients ([5]; intermittent dose (n=35)): 3
Pleural effusion, Grade 1, number of patients ([5]; intermittent dose (n=35)): 2
Pleural effusion, Grade 3, number of patients ([5]; intermittent dose (n=35)): 1
Pruritus, Grade 1, number of patients ([5]; intermittent dose (n=35)): 4
Pruritus, Grade 2, number of patients ([5]; intermittent dose (n=35)): 1
Rash/desquamation, Grade 1, number of patients ([5]; intermittent dose (n=35)): 7
Rash/desquamation, Grade 2, number of patients ([5]; intermittent dose (n=35)): 3
Supraventricular arrythmia, Grade 4, number of patients ([5]; intermittent dose (n=35)): 1
Thrombocytopenia, Grade 1, number of patients ([5]; intermittent dose (n=35)): 3
Thrombocytopenia, Grade 3, number of patients ([5]; intermittent dose (n=35)): 2
patients with dose reductions ([5]; intermittent doses, 7 out of 30 patients): 23%
dose up to which lenalidomide was well tolerated ([5]; intermittent dosing schedule, 21 days on, 7 days off): up to 35 mg/day
